Measured values taken from article PMC6471013 (Chemistry (Weinheim an Der Bergstrasse, Germany), 2018).
Like-named read-outs stand apart in the source and are kept apart here.

Legend:
[1] = tested on: αvβ3‐expressing human renal cell carcinoma 786‐O cells; assay: Cell antiproliferative assay, 96 h, with or without elastase; type: cell-based; details: 786-0, 96 h
In short: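 786‐O renal carcinoma cells (αvβ3-positive) exposed to test compound for 96 h, with or without 50 nm elastase from human leukocytes. IC50 taken as the concentration giving 50 % inhibition of cell viability. Samples run in triplicate.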

[2] = target: Recombinant human integrin αvβ3 receptor (Homo sapiens, UniProt P05106+P06756); type: binding; details: competition with biotinylated vitronectin for the isolated αvβ3 receptor
In short: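 Test compound competes with biotinylated vitronectin for binding to the αvβ3 receptor. IC50 is the concentration giving 50 % inhibition of vitronectin binding, estimated by curve fitting. Values are mean ± SD of duplicate determinations.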

Sequence of Recombinant human integrin αvβ3 receptor (P06756 31-992 limits assumed): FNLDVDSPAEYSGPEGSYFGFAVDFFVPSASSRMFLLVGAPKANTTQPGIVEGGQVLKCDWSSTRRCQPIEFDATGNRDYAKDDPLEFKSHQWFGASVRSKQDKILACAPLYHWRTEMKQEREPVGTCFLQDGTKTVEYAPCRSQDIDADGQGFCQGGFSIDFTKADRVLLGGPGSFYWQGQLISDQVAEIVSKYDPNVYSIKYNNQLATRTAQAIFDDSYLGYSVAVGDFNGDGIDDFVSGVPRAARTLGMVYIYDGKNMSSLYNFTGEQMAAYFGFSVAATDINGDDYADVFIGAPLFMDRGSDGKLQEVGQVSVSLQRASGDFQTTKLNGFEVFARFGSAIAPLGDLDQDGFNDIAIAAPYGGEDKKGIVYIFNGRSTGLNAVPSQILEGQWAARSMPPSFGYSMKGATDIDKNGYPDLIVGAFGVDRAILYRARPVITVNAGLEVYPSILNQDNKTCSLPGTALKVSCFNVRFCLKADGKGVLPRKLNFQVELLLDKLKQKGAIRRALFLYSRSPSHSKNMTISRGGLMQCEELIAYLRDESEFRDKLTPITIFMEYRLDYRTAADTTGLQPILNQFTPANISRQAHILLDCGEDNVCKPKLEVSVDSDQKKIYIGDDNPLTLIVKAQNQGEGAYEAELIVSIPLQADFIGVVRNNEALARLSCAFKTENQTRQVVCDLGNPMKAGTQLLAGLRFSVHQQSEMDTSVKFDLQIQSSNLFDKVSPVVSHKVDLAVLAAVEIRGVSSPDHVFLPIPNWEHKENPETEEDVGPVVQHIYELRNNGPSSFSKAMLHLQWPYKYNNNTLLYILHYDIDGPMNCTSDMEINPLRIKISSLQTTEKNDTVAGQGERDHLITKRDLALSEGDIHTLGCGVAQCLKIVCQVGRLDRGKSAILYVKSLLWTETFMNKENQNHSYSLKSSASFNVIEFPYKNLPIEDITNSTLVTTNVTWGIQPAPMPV
Sequence of Recombinant human integrin αvβ3 receptor (P05106 27-718 limits assumed): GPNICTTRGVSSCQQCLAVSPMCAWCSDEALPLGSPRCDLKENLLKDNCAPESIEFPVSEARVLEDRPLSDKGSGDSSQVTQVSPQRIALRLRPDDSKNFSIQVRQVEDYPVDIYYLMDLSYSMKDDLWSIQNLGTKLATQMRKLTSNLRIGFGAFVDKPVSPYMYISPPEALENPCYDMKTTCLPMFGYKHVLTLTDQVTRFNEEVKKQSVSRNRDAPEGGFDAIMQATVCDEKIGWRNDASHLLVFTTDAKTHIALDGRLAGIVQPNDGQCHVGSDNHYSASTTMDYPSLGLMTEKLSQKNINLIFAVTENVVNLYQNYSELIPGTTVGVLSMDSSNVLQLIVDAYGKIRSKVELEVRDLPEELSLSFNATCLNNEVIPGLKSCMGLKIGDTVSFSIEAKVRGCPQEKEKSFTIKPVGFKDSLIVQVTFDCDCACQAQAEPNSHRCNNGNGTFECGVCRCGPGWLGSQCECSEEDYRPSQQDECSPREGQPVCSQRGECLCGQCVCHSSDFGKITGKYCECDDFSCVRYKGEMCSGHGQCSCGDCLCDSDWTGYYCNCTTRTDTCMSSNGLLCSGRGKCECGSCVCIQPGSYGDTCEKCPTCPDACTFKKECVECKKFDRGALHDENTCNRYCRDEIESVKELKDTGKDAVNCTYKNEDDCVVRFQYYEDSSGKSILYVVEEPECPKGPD

Row | IC50 ([1]; read-out: IC50, added elastase NO) [nM] | IC50 ([1]; read-out: IC50, added elastase YES) [nM] | αvβ3 integrin binding IC50, in words [2] | Structure (SMILES)
1 | 35.8 ± 16.7 | 29.5 ± 7.6 |  | CC(=O)O[C@H]1C(=O)[C@@]2(C)[C@H]([C@H](OC(=O)c3ccccc3)[C@]3(O)C[C@H](OC(=O)[C@H](O)[C@@H](NC(=O)c4ccccc4)c4ccccc4)C(C)=C1C3(C)C)[C@]1(OC(C)=O)CO[C@@H]1C[C@@H]2O [compound 12, Paclitaxel]
2 |  |  | micromolar | N=C(N)NCCC[C@@H]1NC(=O)C[C@@H]2NC(=O)[C@@H](CNC(=O)[C@H](CC(=O)O)NC(=O)CCNC1=O)N(Cc1ccccc1)C2=O [compound 3, cyclo(DKP‐RβAD)]
3 |  |  | low‐nanomolar | CN1C(=CC=CC=CC2=[N+](CCCCCC(=O)NCc3ccc(CN4C(=O)[C@@H]5CC(=O)N[C@@H](CCCNC(=N)N)C(=O)NCC(=O)N[C@@H](CC(=O)O)C(=O)NC[C@@H]4C(=O)N5)cc3)c3ccc(S(=O)(=O)[O-])cc3C2(C)C)C(C)(C)c2cc(S(=O)(=O)O)ccc21 [compound 2, cyclo(DKP‐RGD)‐sCy5]
